Rows were chosen to be rich in hits. Some 3.5% of all compounds tested hit in one or more screens of this group.
MrgX1 agonist – human MrgX1 receptor agonism, primary screen | MrgX1-HEK293 cells, Fluo-4 calcium fluorescence, agonist mode; hits give high values | B-score at 10 µM | hit rate 0.44% among 310,000;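 active = calcium response B-score plate-corrected fluorescence ratio at least 3 library SD, with starting fluorescence B-score inside 5 SD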
Target sequence (Q96LB2 whole entry, looked up): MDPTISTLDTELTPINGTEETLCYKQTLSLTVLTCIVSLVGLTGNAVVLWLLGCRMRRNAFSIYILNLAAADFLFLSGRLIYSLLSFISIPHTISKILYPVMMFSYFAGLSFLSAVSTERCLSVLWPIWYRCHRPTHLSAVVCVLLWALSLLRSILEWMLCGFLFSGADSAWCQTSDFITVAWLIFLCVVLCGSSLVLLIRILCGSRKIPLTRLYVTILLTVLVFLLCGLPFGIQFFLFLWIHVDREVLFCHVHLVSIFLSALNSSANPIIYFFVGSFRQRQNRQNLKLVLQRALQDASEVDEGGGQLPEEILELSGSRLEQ
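Material: MrgX1-expressing HEK293 cells; input: 15,000 cells per well; doses: test compound given as first of three sequential additions; schedule: overnight plating before 1 h dye loading; technique: Fluo-4 NW calcium-flux fluorescence, kinetic read; evaluation: baseline-normalised fluorescence change ratio, B-scored; control set: plate-wise positive and negative controls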
RGS4 block – inhibitors of human RGS4; B-score at 10 µM; hit rate 0.45% among 310,000; HEK293 M3R/RGS4 inducible, Fluo-4 calcium flux; hits give high values; triggered by carbachol at its EC20; AID 463165; P49798;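 active = B-score, a plate-corrected calcium signal, over three deviations above library mean, with baseline fluorescence within five deviations of library mean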;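 note: RGS4 expression induced by doxycycline in cells with stable M3 receptor; B-score is computed from the integrated fluorescence ratio over baseline after carbachol; higher B-score means a larger calcium signal and so more RGS4 inhibition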
Target sequence (P49798 whole entry, looked up): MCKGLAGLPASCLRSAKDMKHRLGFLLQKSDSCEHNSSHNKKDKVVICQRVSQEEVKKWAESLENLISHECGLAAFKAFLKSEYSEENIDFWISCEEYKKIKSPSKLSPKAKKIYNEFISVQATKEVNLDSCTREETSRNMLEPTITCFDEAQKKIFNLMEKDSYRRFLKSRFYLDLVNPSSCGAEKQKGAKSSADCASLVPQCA
MrgX1 antag – human MrgX1 receptor antagonism, primary screen. MRGX1-HEK293 calcium flux, Fluo-4, BAM8-22 antagonism; hits give low values. Q96LB2. hit rate 1.3% among 310,000. B-score at 10 µM;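 active = calcium-response B-score plate-corrected more than 3 library SD below zero, starting fluorescence within 5 deviations, no agonist response on first addition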;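 note: peak minus trough fluorescence over baseline after final BAM8-22 challenge near maximal dose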
RGS4 act – potentiators or activators of RGS4; HEK293 M3R/inducible RGS4, carbachol calcium flux Fluo4; hits give low values; B-score at 10 µM; hit rate 0.92% among 310,000;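 active = B-score of the integrated calcium signal more than 4 SD below the library mean, with starting fluorescence not abnormally high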;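 note: negative B-score means reduced calcium response which marks RGS4 activation or potentiation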
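Also added: carbachol at ECmax as muscarinic agonist stimulus; Assay system: HEK293 cells with stable M3R and inducible RGS4; Timing: overnight RGS4 induction, 30 min dye load 37 °C, 20 min compound RT; Measured by: Fluo4-AM (2 µM) calcium-flux fluorescence, kinetic read.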
MrgX1 PAM – human MrgX1 positive allosteric modulation, primary screen. Q96LB2. MrgX1-HEK293, Fluo-4 calcium flux, FDSS; hits give high values. B-score at 10 µM. hit rate 0.63% among 310,000;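 active = plate-corrected calcium response at least 3 library SD above typical, normal starting fluorescence, not activating the receptor alone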;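 note: compound read alongside a low EC10 to EC30 dose of BAM8-22 agonist; peak minus trough fluorescence over baseline measured at the second addition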
MrgX1 ant reconf – reconfirmed antagonist of human MrgX1 receptor signaling; AID 602420; shares compounds with MrgX1 antag; remaining BAM8-22 calcium response % of control (hits give low values), % at 10 µM; MrgX1-HEK293, BAM8-22 calcium flux, Fluo-4; hits give low values; hit rate 19% among 2,300;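 active = remaining agonist calcium response no higher than 100% minus 3 SD of agonist-only control wells, with starting fluorescence near control levels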;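 note: agonist BAM8-22 given at a near maximal EC90 to ECmax level; peak minus minimum fluorescence divided by baseline after agonist addition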
HEK293 Ca flux – MrgX1 antagonist counter-screen hit in parental HEK293 cells | shares compounds with MrgX1 antag | Fluo-4 calcium fluorescence, FDSS | fluorescence ratio F(max-min)/F0 at 10 µM | hit rate 2% among 4,000 | AID 624111;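 active = duplicate-averaged calcium fluorescence ratio at least three times the standard deviation of buffer wells, a nonspecific response in parental cells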
HEK293 Ca counter – MrgX1 allosteric activator counter-screen hit in parental HEK293 cells; shares compounds with MrgX1 antag; parental HEK293 calcium flux, Fluo-4 fluorescence ratio; hits give high values; fluorescence ratio F(max-min)/F0 at 10 µM; hit rate 0.4% among 4,000; AID 624114;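 active = calcium fluorescence ratio, averaged over duplicates, at least 3 SD of the buffer-well ratio, meaning a nonspecific response in receptor-free cells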;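 note: untransfected parental HEK293 lacking MrgX1 used as counterscreen for MrgX1 allosteric activators; fluorescence change taken during the second addition on a kinetic imager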
HEK293 Ca cntr2 – MrgX1 activator counter-screen hit in parental HEK293 cells | shares compounds with MrgX1 antag | Fluo-4 calcium fluorescence (FDSS); hits give high values | fluorescence ratio F(max-min)/F0 at 10 µM | hit rate 8.7% among 4,000;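 active = calcium fluorescence ratio at least three times the spread of buffer wells, meaning a non-specific response in parental cells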
* marks the source's active call; other numbers are inactive results; i = inactive; . = no result given; ! = not active in a repeat.

SMILES | MrgX1 agonist | RGS4 block | MrgX1 antag | RGS4 act | MrgX1 PAM | MrgX1 ant reconf | HEK293 Ca flux | HEK293 Ca counter | HEK293 Ca cntr2
Cn1c(-c2c(N)n(CCCc3ccccc3)c3nc4ccccc4nc23)nc2ccccc21 | . | i | . | i | . | . | . | . | .
CC(OC(=O)c1ccc(S(=O)(=O)NCc2ccco2)cc1)C(=O)Nc1ccc(Cl)cn1 (stereo not drawn) | i | i | -6.5* | i | i | i | i | i | i
C=CCNC(=S)NNC(=O)c1ccc(=O)n(Cc2ccccc2)c1 | i | i | i | i | i | . | . | . | .
COCCNC(=S)N1CCN(S(C)(=O)=O)CC1 | i | i | i | i | i | . | . | . | .
Cc1cc(NC(=O)CSc2ccc(-c3ccc(Br)cc3)nn2)no1 | i | i | -8.2* | i | i | i | i | i | i
CCOc1ccc(-n2nc3c(SCCN4CCCC4)nnc(C)c3c2C)cc1 | i | i | -4.7* | i | i | i | i | i | i
Cc1ccnc(NS(=O)(=O)c2ccc(NC(=O)Cc3ccccc3)cc2)n1 | i | i | i | i | i | . | . | . | .
Cc1ccnc(N2CCC(C(=O)Nc3cccc(C(F)(F)F)c3)CC2)n1 | i | i | -4.8* | i | i | i | i | i | i
O=C(CNC(=O)C1CCCCC1)NC1CCCCC1 | i | i | -4.7* | i | i | i | i | i | i
CC(C)c1ccc(/C=C/c2[nH]c(=O)[nH]c(=O)c2[N+](=O)[O-])cc1 | i | i | i | i | i | . | . | . | .
COc1ccc(CC(=O)OCC(=O)Nc2ncc(Cl)cc2Cl)cc1 | i | i | -4.7* | i | i | i | i | i | i
CCN(CC)S(=O)(=O)c1cc(NC(=O)CN2C(=O)NC3(CCCc4ccccc43)C2=O)ccc1C (stereo not drawn) | i | i | -6.1* | i | i | 85%* | i | i | i
Cc1ccc(CN2CCN(Cc3ccc(C)s3)CC2CCO)cc1 (stereo not drawn) | i | i | -5.1* | i | i | i | i | i | i
S=C(Nc1cccc2ccccc12)NC1CCCCC1 | i | i | -5.4* | i | i | i | i | i | i
CC1CCCCC1NC(=O)CN1CCN(Cc2ccccc2Cl)C1=O (stereo not drawn) | i | i | -10* | i | i | 84%* | i | i | i
CC(=O)Nc1ccccc1NC(=O)C/C(C)=N/NC(=O)c1cccnc1 | i | i | i | i | i | . | . | . | .
O=C(NCC1CC1(Cl)Cl)Nc1ccc(Cl)c(Cl)c1 (stereo not drawn) | i | i | -5.5* | i | i | i | i | i | i
CC(C)(C)C1CCC(C(=O)OCC(=O)c2ccc[nH]2)CC1 (stereo not drawn) | i | i | i | i | i | . | . | . | .
CN(CC(=O)Nc1ccc(Cl)cc1)c1ccc(S(=O)(=O)N2CCCCC2)cc1[N+](=O)[O-] | i | i | i | i | i | . | . | . | .
O=C(CN(Cc1ccc(F)cc1)C(=O)CCC(=O)Nc1nccs1)NCc1ccc(F)cc1 | i | i | i | i | i | . | . | . | .
CS/C(N)=N/C(=S)Nc1cccc(Cl)c1 | i | i | -4.6* | i | i | i | i | i | i
Cc1ccc(S(=O)(=O)NCC(c2ccco2)N2CCc3ccccc3C2)cc1 (stereo not drawn) | i | i | -5.1* | i | i | i | i | i | i
O=C(Nc1ccc(C(=O)O)cc1)/C(=C\C=C\c1ccccc1)NC(=O)c1cccc(Br)c1 | i | i | i | i | i | . | . | . | .
COC(=O)c1cn(CCC#N)nc1-c1ccc2ccccc2c1 | i | i | i | i | i | . | . | . | .
O=C(COc1ncnc2sccc12)NC1CCCc2ccccc21 (stereo not drawn) | i | i | -7.4* | i | i | 80%* | i | i | i
SMILES | MrgX1 agonist | RGS4 block | MrgX1 antag | RGS4 act | MrgX1 PAM | MrgX1 ant reconf | HEK293 Ca flux | HEK293 Ca counter | HEK293 Ca cntr2
CCN(C(=O)COC(=O)c1ccccc1NCCO)c1cccc2ccccc12 | i | i | i | i | i | . | . | . | .
C=CCn1c(C(C)(C)C)nc2ccccc21 | i | i | i | i | i | . | . | . | .
CCN(CC)S(=O)(=O)c1ccc(NC(=O)Nc2cccc(C(F)(F)F)c2)cc1 | i | i | -5.8* | i | i | 64%* | i | i | i
CCOc1ccc(N(CC(=O)NC2CCCC2)S(=O)(=O)c2c(C)noc2C)cc1 | i | i | -4.8* | i | i | 65%* | i | i | i
COc1ccccc1N(CC(=O)NCc1ccc(F)cc1)C(=O)CCC(=O)Nc1nccs1 | i | i | i | i | i | . | . | . | .
O=S(=O)(Cc1cc(NCc2ccccc2)nc(-c2ccccn2)n1)c1ccccc1 | i | i | -5.7* | i | i | 86%* | i | i | i
CCN1CCN(c2ccc(S(=O)(=O)N3CCOCC3)cc2NC(=O)C(C)Oc2ccc(Cl)cc2)CC1 (stereo not drawn) | i | i | i | i | i | . | . | . | .
O=C(NCCC1=CCCCC1)c1ccc(F)cc1 | i | i | -6.2* | i | i | i | i | i | i
Cc1ccc2nc3sc(C(=O)N4CCCc5ccccc54)c(N)c3cc2c1 | i | i | -5.7* | i | i | i | 0.58* | i | i
c1coc(-c2nc3nc4ccccc4nc3n2CC2CCCO2)c1 (stereo not drawn) | i | i | i | i | i | . | . | . | .
COc1ccccc1NC(=O)CN1CCN(CC(=O)Nc2ccc(S(N)(=O)=O)cc2)CC1 | i | i | -7.6* | i | i | i | i | i | i
CCC(=O)N1CCN(c2nc3ccc(Br)cc3s2)CC1 | i | i | i | i | i | . | . | . | .
CC1CC(C)CN(CCCNC(=O)Cn2ncc3c(=O)oc4ccccc4c32)C1 (stereo not drawn) | i | i | i | i | i | . | . | . | .
Cc1ccc(C(CNS(=O)(=O)c2ccccc2)N2CCN(C)CC2)cc1 (stereo not drawn) | i | i | -8.1* | i | i | i | i | i | i
